Test results published in ChEMBL document CHEMBL5058577, “EUbOPEN Chemogenomics Library 2 (Multiplex)” (2022).

Tested on: U2OS
Experiment: Multiplex assay against U2OS
Assay type: toxicity, cell-based
Details: human
Method in brief: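 Phenotypes for tubulin, mitochondrial mass and membrane permeability are expressed as per cents of healthy-nucleus cells. Cells were stained live at seeding with Hoechst33342, BioTracker Green Microtubule Cytoskeleton Dye, MitoTracker Red and Annexin V Alexa Fluor 680, then imaged after compound addition on a CQ1 microscope at 37°C and 5% CO2. Machine-learning gating in CellPathfinder separated Hoechst high-intensity objects from normal cells, divided normal cells by nuclear state (healthy, pyknosed, fragmented) and divided pyknosed cells into mitotic or apoptotic.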

[1] = 12 h, 1 µM, compound concentration 1 uM, replicate 1
[2] = 12 h, 1 µM, compound concentration 1 uM, replicate 2
[3] = 12 h, 10 µM, compound concentration 10 uM, replicate 1
[4] = 12 h, 10 µM, compound concentration 10 uM, replicate 2
[5] = 24 h, 1 µM, compound concentration 1 uM, replicate 1
[6] = 24 h, 1 µM, compound concentration 1 uM, replicate 2
[7] = 24 h, 10 µM, compound concentration 10 uM, replicate 1
[8] = 24 h, 10 µM, compound concentration 10 uM, replicate 2
[9] = 48 h, 1 µM, compound concentration 1 uM, replicate 1
[10] = 48 h, 1 µM, compound concentration 1 uM, replicate 2
[11] = 48 h, 10 µM, compound concentration 10 uM, replicate 1
[12] = 48 h, 10 µM, compound concentration 10 uM, replicate 2

## Cc1c(Cc2ccc3ccccc3n2)c2cc(F)ccc2n1CC(=O)O [TIMAPIPRANT]
[1]
  Population Apoptotic (%): 84%
  Population Fragmented Nuclei (%): 21%
  Population Healthy Nuclei (%): 69%
  Population Hoechst High Intensity Objects (%): 2%
  Population Membrane Permeable-Phenotype (%): 3%
  Population Mitochondria Different-Phenotype (%): 1%
  Population Mitotic Cells (%): 16%
  Population Normal (%): 97%
  Population Pyknosed Nuclei (%): 8%
  Population Tubulin-Different-Phenotype (%): 1%
  Total Cell Count: 298
[2]
  Population Apoptotic (%): 83%
  Population Fragmented Nuclei (%): 22%
  Population Healthy Nuclei (%): 70%
  Population Hoechst High Intensity Objects (%): 1%
  Population Membrane Permeable-Phenotype (%): 4%
  Population Mitochondria Different-Phenotype (%): 4%
  Population Normal (%): 98%
  Population Pyknosed Nuclei (%): 6%
  Population Tubulin-Different-Phenotype (%): 3%
  Total Cell Count: 94
[3]
  Population Apoptotic (%): 75%
  Population Fragmented Nuclei (%): 30%
  Population Healthy Nuclei (%): 62%
  Population Hoechst High Intensity Objects (%): 2%
  Population Membrane Permeable-Phenotype (%): 4%
  Population Mitochondria Different-Phenotype (%): 1%
  Population Mitotic Cells (%): 25%
  Population Normal (%): 97%
  Population Pyknosed Nuclei (%): 6%
  Population Tubulin-Different-Phenotype (%): 2%
  Total Cell Count: 244
[4]
  Population Apoptotic (%): 68%
  Population Fragmented Nuclei (%): 12%
  Population Healthy Nuclei (%): 75%
  Population Hoechst High Intensity Objects (%): 0%
  Population Membrane Permeable-Phenotype (%): 6%
  Population Mitochondria Different-Phenotype (%): 3%
  Population Mitotic Cells (%): 31%
  Population Normal (%): 99%
  Population Pyknosed Nuclei (%): 12%
  Population Tubulin-Different-Phenotype (%): 3%
  Total Cell Count: 132
[5]
  Population Apoptotic (%): 96%
  Population Fragmented Nuclei (%): 18%
  Population Healthy Nuclei (%): 73%
  Population Hoechst High Intensity Objects (%): 1%
  Population Membrane Permeable-Phenotype (%): 6%
  Population Mitochondria Different-Phenotype (%): 3%
  Population Mitotic Cells (%): 3%
  Population Normal (%): 98%
  Population Pyknosed Nuclei (%): 7%
  Population Tubulin-Different-Phenotype (%): 4%
  Total Cell Count: 371
[6]
  Population Apoptotic (%): 100%
  Population Fragmented Nuclei (%): 19%
  Population Membrane Permeable-Phenotype (%): 7%
  Population Mitochondria Different-Phenotype (%): 2%
  Population Mitotic Cells (%): 0%
  Population Tubulin-Different-Phenotype (%): 3%
  Total Cell Count: 117
[7]
  Population Apoptotic (%): 94%
  Population Fragmented Nuclei (%): 26%
  Population Healthy Nuclei (%): 66%
  Population Hoechst High Intensity Objects (%): 1%
  Population Membrane Permeable-Phenotype (%): 6%
  Population Mitochondria Different-Phenotype (%): 2%
  Population Mitotic Cells (%): 5%
  Population Normal (%): 98%
  Population Pyknosed Nuclei (%): 6%
  Population Tubulin-Different-Phenotype (%): 3%
  Total Cell Count: 278
[8]
  Population Apoptotic (%): 72%
  Population Fragmented Nuclei (%): 18%
  Population Healthy Nuclei (%): 74%
  Population Hoechst High Intensity Objects (%): 0%
  Population Membrane Permeable-Phenotype (%): 8%
  Population Mitotic Cells (%): 27%
  Population Normal (%): 100%
  Population Pyknosed Nuclei (%): 7%
  Total Cell Count: 152
[9]
  Population Apoptotic (%): 88%
  Population Fragmented Nuclei (%): 16%
  Population Healthy Nuclei (%): 77%
  Population Hoechst High Intensity Objects (%): 1%
  Population Membrane Permeable-Phenotype (%): 4%
  Population Mitochondria Different-Phenotype (%): 3%
  Population Mitotic Cells (%): 11%
  Population Normal (%): 98%
  Population Pyknosed Nuclei (%): 6%
  Population Tubulin-Different-Phenotype (%): 3%
  Total Cell Count: 536
[10]
  Population Apoptotic (%): 90%
  Population Fragmented Nuclei (%): 22%
  Population Healthy Nuclei (%): 71%
  Population Hoechst High Intensity Objects (%): 2%
  Population Membrane Permeable-Phenotype (%): 12%
  Population Mitochondria Different-Phenotype (%): 5%
  Population Mitotic Cells (%): 10%
  Population Normal (%): 97%
  Population Tubulin-Different-Phenotype (%): 6%
  Total Cell Count: 168
[11]
  Population Apoptotic (%): 100%
  Population Fragmented Nuclei (%): 19%
  Population Healthy Nuclei (%): 74%
  Population Hoechst High Intensity Objects (%): 0%
  Population Membrane Permeable-Phenotype (%): 3%
  Population Mitochondria Different-Phenotype (%): 1%
  Population Mitotic Cells (%): 0%
  Population Normal (%): 99%
  Population Pyknosed Nuclei (%): 6%
  Population Tubulin-Different-Phenotype (%): 1%
  Total Cell Count: 392
[12]
  Population Apoptotic (%): 92%
  Population Fragmented Nuclei (%): 13%
  Population Healthy Nuclei (%): 80%
  Population Hoechst High Intensity Objects (%): 2%
  Population Membrane Permeable-Phenotype (%): 5%
  Population Mitochondria Different-Phenotype (%): 3%
  Population Mitotic Cells (%): 7%
  Population Normal (%): 97%
  Population Tubulin-Different-Phenotype (%): 3%
  Total Cell Count: 204
